Experiment: Toxicity liver stage against HepG2, at 10uM
Assay type: cell-based
Parameters: test concentration 10 uM, cell line HepG2-A16-CD81EGFP
Settings: human, HepG2-A16-CD81EGFP cells; read-out: INHIBITION
Procedure, shortened: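 Uninfected HepG2-A16-CD81EGFP cells, 3 × 10^3 per well, 1536-well, plated on prespotted compound at 10 μM final, parasite-free screening media added to match infected plates; puromycin 10 μM positive, DMSO 0.5% negative; run in parallel with 48 h PbLuc assay at 37 °C, 5% CO2; viability by CellTiter-Glo luminescence, normalized to controls.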

Compound	cytotoxicity at 10 µM [%]
COC(=O)c1ccc2c(-c3ccnc(NCCO)n3)c[nH]c2c1	-12.8
Cc1cc(O)cc(=O)n1CCCC(=O)Nc1n[nH]c2ccccc12	-10.6
COc1ccc(S(=O)(=O)NCC(c2cccn2C)N(C)C)cc1F (stereo not given)	-0.418
CC(O)(CNC(=O)c1c(F)cccc1Cl)C1CC1 (stereo not given)	-8.87
CN(C)CC(=O)N1CCC2(CCN(Cc3cccc(F)c3)CC2)C1	1.11
CN(CC1(C)COC1)C(=O)c1cc(-c2cnn(C)c2)nc2ccccc12	0.89
Cc1c[nH]nc1C1CCN(c2cnccn2)C1 (stereo not given)	5.3
O=C(O)c1ccccc1-c1ccc(CN2CCC(CO)CC2)cn1	2.45
CN1CCC(c2nccnc2Nc2cnccn2)CC1	-4.27
CC(=O)N1CCC(c2cccc(Oc3ccccc3)n2)CC1	-0.0757
COCCN1CCCC(c2ncc(C(=O)N(C)C)c(C)n2)C1 (stereo not given)	-1.21
CC(=O)N1CCOC(c2nc(N(C)C)ncc2-c2cccc(F)c2)C1 (stereo not given)	-27.5
CC(=O)NCC(=O)N1CCC(c2cncc(Oc3cccnc3)n2)CC1	-19.5
CS(=O)(=O)c1snnc1C1CCCN(Cc2ccncc2)C1 (stereo not given)	-11.5
CN(CC1(O)CCCN(c2ccccn2)C1)C(=O)Cc1ccsc1 (stereo not given)	-1.11
Cn1ccc(C(=O)Nc2nccn2Cc2ccccc2Cl)cc1=O	-1.92
CCC(NC(=O)NCc1nncn1CC)c1ccc(OC)cc1 (stereo not given)	1.97
Cc1nn(CC(=O)NCC2(C(N)=O)CCOCC2)c(C)c1Cl	2.83
CC(C)CCC(=O)NC(C#N)CC(C)C (stereo not given)	2.53
Cc1nc(CSc2ccc(C(F)(F)F)cn2)no1	-3.38
Cn1ncc(C(=O)OCC2CCN(c3ccccc3)C2)c1C(F)F (stereo not given)	-5.44
CC(C(=O)Nc1ccnn1C(C)C)N1CCN(Cc2ccon2)CC1 (stereo not given)	0.72

Compound	cytotoxicity at 10 µM [%]
NC(=O)NC(=O)Cn1ccc2sccc2c1=O	0.354
OC(CN(Cc1ccccc1)Cc1cscn1)c1cccs1 (stereo not given)	4.74
COCCCN(Cc1ccncc1)c1cc(C)ncn1	3.35
CCCS(=O)(=O)NCC(C)c1ccc(F)c(F)c1 (stereo not given)	-6.82
CC(C)S(=O)(=O)c1ccccc1C(=O)NCC1Cc2ccccc2O1 (stereo not given)	5.87
Cc1cc(N2CCC(NCCOc3ccccc3)CC2)nc(C)n1	-6.11
Cc1nc(CCNC(C)c2ccc3c(c2)OCCCO3)cs1 (stereo not given)	3.3
CC(=O)Nc1nc(C(=O)NCCOc2cccc(C)c2)cs1	-0.794
CNC(=O)c1ccc(OC)c(NCc2noc(-c3cccs3)n2)c1	2.76
CC(CNC(=O)c1c[nH]nn1)Oc1ccccc1Br (stereo not given)	-0.509
Cn1cc(N2CCCC(SCc3ccco3)C2=O)cn1 (stereo not given)	17.3
CCCC(=O)NCC(=O)NC(c1ccc(Cl)cc1)C(F)(F)F (stereo not given)	-3.63
CC(C)c1ccc(NC(=O)c2ncc(C(N)=O)cc2Cl)cc1	-1.85
COc1ccccc1NC(=O)NCc1cn[nH]c1	16.9
Cc1ccc(CCCC(=O)N2CCCC(CS(N)(=O)=O)C2)s1 (stereo not given)	17.9
COCCC1(CNC(=O)NCC2CN(C)CCN2C)CCC1 (stereo not given)	6.35
CC(=O)N1CCCC(C(=O)NCCc2ccc(F)c(Br)c2)C1 (stereo not given)	4.64
Cc1nc(Cn2c3c(ccc2=O)CC(N)CC3)cs1 (stereo not given)	1.88
COCCN1CCN(S(=O)(=O)C2CC2)Cc2cccnc21	4.73
CCOCC1CC2(CCN(C(=O)c3cscn3)CC2)CO1 (stereo not given)	2.42
Cc1ccc(N2CCC3(CCN(C(=O)c4ccsc4)CC3)CC2)nn1	2.19
Cn1cccc1C(=O)N1CCn2cc(CNC(=O)CC3CC3)nc2C1	3.11

Compound	cytotoxicity at 10 µM [%]
NC(=O)[C@H]1CCCN(c2nccc(-c3ccncc3)n2)C1	-5.03
CC(C)n1cnnc1CN(C)C1CCCNC1 (stereo not given)	6.9
COC(=O)C1CCCCN1C(=O)c1cn(C/C=C/c2ccccc2)nn1 (stereo not given)	3.98
CCn1c(C2CCN(C(=O)c3cc(CC(C)C)no3)CC2)nn(C)c1=O	-2.51
CCC(CO)N(C/C(C)=C/c1ccco1)Cc1ccco1 (stereo not given)	-3.41
O=C(NCCc1cccs1)N1CCCC2(CCC(=O)N(C3CC3)C2)C1 (stereo not given)	-7.82
C[C@@H]1CN(S(=O)(=O)N2CCCC2)C[C@@]1(O)C1CC1	-5.07
N[C@H]1CN(C(=O)c2ccc3[nH]c(CO)nc3c2)C[C@@H]1c1ccccc1	-1.82
O=S(=O)(Cc1ccccc1Cl)NCCCN1CCCC1	-4.54
COc1ccc(Cc2nnc(SC)o2)cc1OC	-13.8
Cc1c(NC(=O)c2noc3c2CCCC3)cnn1C	-5.41
CC(C)Cc1cc(NC(=O)c2ccccc2)n(C)n1	-3.37
Cc1cnc(CN(C)C2CCCN(Cc3noc(C4CC4)n3)C2)cn1 (stereo not given)	-2.13
Cc1cnn(C2CN(CC(=O)NCCc3c[nH]c4ccccc34)C2)c1	-4.01
CC(=O)N1CCCN(C(=O)CCc2c(C)nc3ccnn3c2C)CC1	-3.12
N#Cc1ccccc1N1CCCN(C(=O)NCc2cc[nH]n2)CC1	0.428
CC(=O)N(Cc1noc(C2CC2)n1)C1CCN(Cc2ccccn2)C1 (stereo not given)	-5.72
Cc1nccn1CCCC(=O)N1CCCN(c2cccnn2)CC1	-9.35
CC(=O)N(Cc1ncc(C)o1)C1CCN(Cc2ccccc2C#N)C1 (stereo not given)	-15.5
CC(C)c1nc(C2CCCN(C(=O)c3nccn4ccnc34)C2)no1 (stereo not given)	-12.7
CCc1nnc(C2Cc3ccccc3CN2Cc2nc(C)no2)o1 (stereo not given)	-7.78
CN(C)c1cc(CNC(=O)c2cccnc2O)ccn1	-5.26

Compound	cytotoxicity at 10 µM [%]
CCOc1ccccc1-c1noc(CN2CCOC(CN(C)C)C2)n1 (stereo not given)	-5
CC1CN(C)CCN1C(=O)c1ccn(-c2cccc(Cl)c2)n1 (stereo not given)	-26.3
CC(C)C(Sc1nnc(C2CC2)n1C1CC1)C(=O)NCc1cccnc1 (stereo not given)	-11.2
O=C(c1ccc(Cl)c(Cl)c1)N1CCCC(n2cncn2)C1 (stereo not given)	-5.16
Cc1ccc(S(=O)(=O)N2CCOc3ccccc32)cc1C(=O)O	-0.524
CC(C)n1ccnc1CN1CCCN(C(=O)c2cccnc2O)CC1	1.74
CCc1nc(C2CCCN2CCc2ccccn2)no1 (stereo not given)	-7.03
CCOc1nnc(CN2CCOC(CNc3cccnn3)C2)s1 (stereo not given)	1.82
CCn1cnnc1CNC(=O)NC(C)C(C)C (stereo not given)	-6.15
Cc1cc(C)c(N(CC(O)CNCc2ccco2)S(C)(=O)=O)c(C)c1 (stereo not given)	-12.5
CN(C)[C@@H]1CCN(c2ncc(F)cn2)[C@H]1Cc1cccnc1	2.53
CCOC(=O)CN1CC(c2nc(-c3ccsc3)no2)C1	-12.3
CN(C)CCN1C(=O)CCC12CCCN(C(=O)N(C)C)CC2 (stereo not given)	4.56
CN1CCOC2(CCCN(C(=O)C3CCCCC3)C2)C1 (stereo not given)	-6.66
O=C(C1CC1)N1CCC2(CCN2Cc2ccc(F)cc2)C1 (stereo not given)	1.55
O=C(c1n[nH]c2c1CN(C1CCOC1)CC2)N1CCOCC1 (stereo not given)	4.88
CN(C)C(=O)CN1C(=O)CCC12CCN(Cc1cccs1)CC2	-2.6
O=C1CC2(CCN(CC3CCOC3)CC2)c2ccccc2N1CC1CC1 (stereo not given)	-9.61
O=C(N[C@@H]1C[C@@H]2CC[C@H]1C2)C1(Oc2ccc(Cl)cc2)CCNCC1	-5.26

From ChEMBL document CHEMBL4513216, “Probing the Open Global Health Chemical Diversity Library for Multistage-Active Starting Points for Next-Generation Antimalarials” (ACS Infect Dis, 2020)
